Shown are actives, neighbours in structure and some others; about 4% of the full set was active somewhere.
TAAR1 ag – human TAAR1 agonists, primary screen, Fluo-8 calcium fluorescence, CHO RD-HGA16 cells; Trace amine-associated receptor 1 (Homo sapiens), Q96RJ0; vehicle wells 0%, saturating PEA agonist 100%; activation, % at 3 µM; hit rate 0.99% among 360,000; AID 624467, 2012;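 active = activation above the mean activation of all test compounds in the run plus 3 SD, cut at about 38% in these data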
Target sequence (Q96RJ0 whole entry, looked up): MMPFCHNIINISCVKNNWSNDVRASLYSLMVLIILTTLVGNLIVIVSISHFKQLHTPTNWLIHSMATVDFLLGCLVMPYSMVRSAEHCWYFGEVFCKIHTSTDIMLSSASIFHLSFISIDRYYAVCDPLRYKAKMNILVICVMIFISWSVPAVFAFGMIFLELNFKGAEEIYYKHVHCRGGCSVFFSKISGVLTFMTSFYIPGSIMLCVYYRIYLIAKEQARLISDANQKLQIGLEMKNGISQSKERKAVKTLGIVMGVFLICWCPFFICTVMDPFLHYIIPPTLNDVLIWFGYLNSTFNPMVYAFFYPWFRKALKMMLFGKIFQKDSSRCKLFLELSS
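System: CHO-derived RD-HGA16 cells with stable Gα16 and human TAAR1. Times: 17-24 h plating, Fluo-8 75 min 37 °C, 30 min RT. Measured by: calcium-sensitive Fluo-8 signal, excitation 470-495, emission 515-575 nm. Read-out basis: % activation relative to PEA EC100 response. Control set: DMSO and PEA EC100. Repeats: no replicates (n 1).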
TAAR1 antagonist – human TAAR1 antagonists, primary screen, Fluo-8 calcium fluorescence, CHO RD-HGA16 cells | inhibition, % at 3 µM | hit rate 1.5% among 360,000 | AID 624466, 2012 | antagonist | Trace amine-associated receptor 1 (Homo sapiens), Q96RJ0;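 active = inhibition above a per-plate cutoff, the mean inhibition of test compounds on that plate plus 3 SD, cut at about 49% in these data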
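test system = CHO RD-HGA16 cells bearing hTAAR1 | replication = singlicate | controls = DMSO-only wells and EC80 β-PEA-stimulated wells | reagent = EC80 β-phenethylamine stimulus | read-out basis = percent inhibition of PEA-evoked calcium signal, max/basal emission ratio | schedule = seeding 17-24 h prior, 75-min 37 °C, 30-min RT dye loading | signal = kinetic Fluo-8 calcium fluorescence measurement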
OX1R antag-1 – OX1R (HCRTR1) antagonists, primary screen, fluorescence, CHO/OX1R cells, Fluo-8 calcium, orexin A | Orexin/Hypocretin receptor type 1 (Homo sapiens), O43613 | Fluo-8 calcium fluorescence | inhibition, % at 5 µM | hit rate 0.43% among 330,000 | AID 434989, 2010;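 active = inhibition above its plate's threshold, mean inhibition of all tested compounds on the plate plus 3 SD, cut at about 37% in these data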
OX1R antag-2 – antagonists of human orexin 1 receptor (OX1R). AID 485270, 2010. Orexin/Hypocretin receptor type 1 (Homo sapiens), O43613. inhibition, % at 6.6 µM. OX1R-expressing cells, FRET antagonist read-out. hit rate 1.8% among 330,000; in the data active = inhibition mostly above about 38%, no sharp cut-off; inactive = mostly below about 40%
CHO parental Ca – ATP-evoked calcium signal inhibitors, parental CHO, primary screen, counter-screen for OX1R antagonist project, cell-based, fluorescence, Fluo-8 calcium dye. hit rate 0.63% among 330,000. inhibition, % at 5.6 µM. AID 463079, 2010. parental CHO-K1, ATP-induced calcium, Fluo-8 fluorescence;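 active = inhibition above that plate's mean sample inhibition plus 3 SD, cut at about 26% in these data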
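Test system: untransfected parental CHO cell line; also added: ATP stimulus; dosing: 5.6 µM, single dose; signal: calcium-sensitive Fluo-8 fluorescence; measure: percent inhibition of ATP-evoked calcium rise, normalized to controls; benchmarks: low control ATP plus DMSO, high control DMSO only; replication: one well per compound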
Of the large screens only hits and unclear results are named; the others gave an inactive call; ! = not active in a repeat.

C[C@H](O)[C@@H]1C(=O)N2CCc3c([nH]c4c(-c5ccc6c(c5)OCO6)cccc34)[C@@H]2C[C@@H]1N(C)C(=O)NC1CCCCC1	none (no result: OX1R antag-1, OX1R antag-2, CHO parental Ca)
COC(=O)c1cc(NC(=O)Nc2ccccc2)ccc1Cl	TAAR1 antagonist 53.6, CHO parental Ca 49.0
CC(=O)N1c2ccc(S(=O)(=O)N3CCC(C(=O)N4CCN(c5cc(Cl)ccc5C)CC4)CC3)cc2CC1C (stereo not drawn)	CHO parental Ca 43
CCCN(CC(=O)Nc1ccccc1OC)C(=O)CN1C(=O)NC(C)(C)C1=O	none (no result: OX1R antag-1, OX1R antag-2, CHO parental Ca)
COc1ccccc1C(=O)NC(=S)/C=C1/N(C)c2ccccc2C1(C)C	OX1R antag-1 48, CHO parental Ca 49
CC(C)C[C@H]1COc2cc(NCCCN3CCOCC3)ccc2S(=O)(=O)N1	none (no result: OX1R antag-1, OX1R antag-2, CHO parental Ca)
Cc1sc2ncnc(NCc3cccs3)c2c1C	CHO parental Ca 36.1
O=C(NCc1ccco1)c1ccc2nc3sc4c(c3c(=O)n2c1)CCCC4	OX1R antag-2 87 (no result: TAAR1 ag, TAAR1 antagonist)
N#Cc1ccc(NCC(=O)Nc2ccc(S(=O)(=O)N3CCCCC3)cc2)cc1	TAAR1 ag 39
C/C=C(/C)C(=O)O[C@@H]1c2c(ccc3ccc(=O)oc23)OC(C)(C)[C@@H]1OC(C)=O	none
Cc1cc(OCC(=O)Nc2ccncc2)cc(C)c1Cl	OX1R antag-1 53, CHO parental Ca 44
CCc1ccccc1N(C1=NCCCS1)S(=O)(=O)c1ccc(C(C)(C)C)cc1	OX1R antag-2 51.2
CS(=O)(=O)N(CC(=O)NCCSCc1ccccc1)c1ccccc1Br	none
c1ccc(Cc2cnc(N3CCN(Cc4csc5ccccc45)CC3)nc2)cc1	none (no result: OX1R antag-1, OX1R antag-2, CHO parental Ca)
Cc1ccc(NC(=O)CN(C)C(=O)c2ccccc2Sc2ccccc2C#N)cc1	OX1R antag-2 55.0
CN(C(=O)c1ccc(NC(=O)Cc2ccc([N+](=O)[O-])cc2)cc1)C1CCCC1	TAAR1 ag 48
CCOC(=O)C1CCCN(S(=O)(=O)c2cc(C(=O)OC)n(C)c2)C1 (stereo not drawn)	CHO parental Ca 26
Cc1ccc(Sc2ccc(S(=O)(=O)Nc3ccc(C(=O)O)cc3)cc2)cc1C	TAAR1 antagonist 56, CHO parental Ca 48
CCCN(CCC)CC(O)CN(c1ccccc1)S(=O)(=O)c1ccc(C)cc1 (stereo not drawn)	none
CC1CCN(c2ccc3c(c2)S(=O)(=O)c2cccc(C(=O)NC[C@@H]4CCCO4)c2C3=O)CC1	TAAR1 antagonist 60
O=C(Nc1ccc(S(=O)(=O)N2CCOCC2)cc1)C1CC(=O)N(c2ccc(F)cc2)C1 (stereo not drawn)	none
CCOC(=O)Cc1csc(NC(=O)/C=C/c2ccc(Br)o2)n1	TAAR1 antagonist 48.6
COc1ccc2[nH]cc(CCNC(=O)C3CCCCC3)c2c1	none
O=S1(=O)CC(N2CCN(c3ccccn3)CC2)CN1C1CCCCC1 (stereo not drawn)	none (no result: OX1R antag-1, OX1R antag-2, CHO parental Ca)
CCCN1CNC(=S)N(Cc2ccccc2)C1	none
COc1cc(NC(=O)c2csc(N)n2)cc(C(=O)Nc2cccc(C(F)(F)F)c2)c1	TAAR1 antagonist 53!
CC1(C)CC(=O)C=C(c2cccc3c2oc2ccccc23)C1	none
Cc1nn(-c2ccccc2)nc1-c1nnc(-c2ccc(C(F)(F)F)cc2)o1	none
CCS(=O)(=O)c1nc(S(=O)(=O)c2ccc(Cl)cc2)c(NCCN2CCOCC2)s1	none
COc1ccccc1NC(=O)C1CCCCN1S(=O)(=O)c1ccc(F)cc1 (stereo not drawn)	OX1R antag-2 57
O=C(CN1CCN(CCN2C(=O)c3cccc4cccc(c34)C2=O)CC1)c1ccc(F)cc1	OX1R antag-2 44.6
CN(C)CCCNc1nc2cc(-c3ccc(F)cc3)sc2c(=O)n1C	none (no result: OX1R antag-1, OX1R antag-2, CHO parental Ca)

Screening data (PubChem)
